Source: PubChem (several laboratories)
CHOP inh: blocks CHOP induction under ER stress. CHO-K1 CHOP-promoter luciferase, tunicamycin-induced, 15-18 h. inhibition, % at 10 µM. 3.8% of 220,000 active. AID 2732;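 active means compounds that reduced the stress-induced luciferase reporter signal by more than about 70% of percent inhibition, limit read from the data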
Arbovirus anti: arbovirus infection inhibition; AID 1251; 0.37% of 200,000 active; inhibition, % at 10 µM; arbovirus infection cell-based antiviral screen; in the data active means inhibition above about 30%
Rad51 HR inh: Rad51 (human) homologous recombination inhibition | hRad51 DNA strand exchange, fluorescence dequenching | inhibition, % at 10 µM | 0.085% of 200,000 active | AID 1385;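 active means inhibition above 40% at the single screening dose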
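Test system – preformed human Rad51 ssDNA filaments · Reagent – Donor/quencher-labelled 47-bp dsDNA substrate · Incubation – 37 °C 15-min filament assembly, 30-min compound preincubation, 15-min exchange · Signal – FRET fluorescence dequenching, excitation 485 nm, emission 520 nm · Read-out – percent inhibition from fluorescence, normalised to plate control and blank means · Benchmarks – plate control and blank wells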
PKD1 kinase inh: inhibitors of human PKD1 kinase | AID 797 | PKD1 kinase fluorescence polarization assay | Q15139 | 0.056% of 200,000 active | inhibition, % (test concentration not listed)
Target sequence (Q15139 whole entry, looked up): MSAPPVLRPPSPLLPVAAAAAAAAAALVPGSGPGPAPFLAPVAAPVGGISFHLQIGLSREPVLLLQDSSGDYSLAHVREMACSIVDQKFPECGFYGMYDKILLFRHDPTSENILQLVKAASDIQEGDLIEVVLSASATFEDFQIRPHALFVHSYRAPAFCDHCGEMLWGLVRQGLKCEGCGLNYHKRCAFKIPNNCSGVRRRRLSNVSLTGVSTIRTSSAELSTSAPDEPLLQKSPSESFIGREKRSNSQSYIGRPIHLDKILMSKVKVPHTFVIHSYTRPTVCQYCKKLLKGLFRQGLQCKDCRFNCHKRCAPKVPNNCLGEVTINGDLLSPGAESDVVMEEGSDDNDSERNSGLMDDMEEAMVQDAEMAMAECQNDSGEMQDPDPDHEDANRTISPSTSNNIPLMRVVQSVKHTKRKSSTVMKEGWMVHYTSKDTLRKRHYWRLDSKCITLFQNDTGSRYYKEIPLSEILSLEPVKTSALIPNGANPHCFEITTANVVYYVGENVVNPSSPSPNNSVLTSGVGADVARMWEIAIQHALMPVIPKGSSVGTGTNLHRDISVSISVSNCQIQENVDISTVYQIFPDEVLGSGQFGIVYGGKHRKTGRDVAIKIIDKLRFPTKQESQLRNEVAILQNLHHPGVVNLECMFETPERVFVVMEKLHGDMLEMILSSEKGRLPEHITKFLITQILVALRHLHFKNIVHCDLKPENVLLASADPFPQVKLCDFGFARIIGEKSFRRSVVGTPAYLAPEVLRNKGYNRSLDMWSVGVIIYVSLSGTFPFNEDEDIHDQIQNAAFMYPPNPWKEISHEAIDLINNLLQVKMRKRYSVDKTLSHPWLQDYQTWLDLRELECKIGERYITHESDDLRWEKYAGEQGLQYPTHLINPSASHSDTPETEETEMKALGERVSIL
Wee1 degr inh: human Wee1 degradation inhibition, primary screen. reporter increase, % at 5 µM. 1.2% of 220,000 active. P30291. HeLa Luc-Wee1K328M stability, luciferase luminescence; 100% = proteasome inhibitor MG132 effect;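 active means activation above the mean of all tested compounds plus 3 SD, set per screening run, cut at about 8.8% in these data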;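 further: cells exposed to compound for 20 h before luminescence read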
L major viab: reduces viability of Leishmania major promastigotes; resazurin fluorescence viability; 9% of 200,000 active; inhibition, % at 10 µM;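 further: promastigotes grown with compound for 44 hours at 28 °C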
Large screens that a line does not name were inactive. A selection: hits, their analogues and other compounds. The true share with any hit is near 12%. Unless noted, no stated cut-off is given here; in the data, active means inhibition above about 50%; inactive means the rest.

Cc1ccc(C(=O)N(CCCN(C)C)c2nc3ccc(Cl)cc3s2)cc1C	L major viab 81.7
O=C(O)CCC(=O)c1ccc2c(c1)OCCO2	none
CC1Cc2ccccc2N1C(=O)COC(=O)CCc1nc2ccccc2c(=O)[nH]1 (configuration not stated)	none
CCOc1ccc(CCNC(=O)Cn2cccc2C(=O)c2ccccc2C)cc1OCC	CHOP inh 75.4, L major viab 60.7
O=S(=O)(NCCc1csc(-c2ccc(C(F)(F)F)cc2)n1)c1ccc2c(c1)OCCO2	CHOP inh 81.5
Cc1ccc(S(=O)(=O)N(CC(=O)NCc2ccco2)Cc2ccccc2F)cc1	L major viab 93
Cc1ccc2c(c1)C(c1ccccc1)N(C(=O)c1ccc3c(c1)OCO3)CC(=O)N2 (configuration not stated)	none (no result: Arbovirus anti, PKD1 kinase inh, L major viab)
CS(=O)(=O)NCC(c1cccnc1)N1CCN(c2ccccc2F)CC1 (configuration not stated)	none (no result: Arbovirus anti, Rad51 HR inh, PKD1 kinase inh, L major viab)
COc1ccc(NC(=S)N(CCCN2CCCC2)Cc2cccs2)cc1	L major viab 80
O=C(c1cc(-c2cccnc2)nc2ccc(Br)cc12)N1CCN(c2ncccn2)CC1	none
COc1ccc(NC(=O)c2cccnc2SC)cc1S(=O)(=O)N1CCCCC1	none
O=C(CSc1ncnc2c1oc1ccccc12)Nc1cccc(Cl)c1	none
COc1ccc(CC(=O)Nc2ccc(N3CCOCC3)cc2)cc1OC	none (no result: Arbovirus anti, PKD1 kinase inh, L major viab)
CC1CCCC(C)N1S(=O)(=O)c1ccc(NC(=O)CCn2cnc3ccccc3c2=O)cc1 (configuration not stated)	Rad51 HR inh 126
CCOC(=O)C1CCN(C(=O)C(CC)c2ccccc2)CC1 (configuration not stated)	none
CC(Sc1ccccc1)C(=O)NN=C1CCN(C)CC1 (configuration not stated)	none
O=C(NCCCN1CCOCC1)c1c(F)cccc1F	none
Cn1c(=O)oc2cc(S(=O)(=O)N3CCN(c4ccc(F)cc4)CC3)ccc21	L major viab 60
CC(=O)N(CCCc1ccc(C(C)(C)C)cc1)CCCN(C)C	L major viab 99
COc1ccccc1-n1c(C)cc(/C=C2/C(=N)N3C(=NC2=O)SN=C3S(C)(=O)=O)c1C	Arbovirus anti 35
Cc1ccc(OCCCn2ccnc2)cc1C	L major viab 99.6
COc1ccc(NS(=O)(=O)c2cc(N/C(=N\S(=O)(=O)c3ccccc3)c3ccc(F)cc3)ccc2Cl)cc1	L major viab 76
COc1ccccc1NC(=O)C1=C(C)NC(SCC(=O)Nc2ccc(C(=O)O)cc2)=C(C#N)C1c1cccs1 (configuration not stated)	none (no result: Arbovirus anti, PKD1 kinase inh, L major viab)
CCOP(=O)(OCC)c1nc(-c2cccc3ccccc23)oc1NCCc1ccc(OC)cc1	L major viab 96.9
Cc1nn(-c2ccccc2)c(Cl)c1/C=N/NC(N)=O	none (no result: Arbovirus anti, PKD1 kinase inh, L major viab)
CC(C)=C1C2CCC1C1C(=O)N(NC(=O)COc3ccc(C(C)(C)C)cc3)C(=O)C21 (configuration not stated)	CHOP inh 92
COc1ccccc1NC(=S)N1CCC(C(=O)c2ccc(F)cc2)CC1	none
Cc1ccc(NC(=S)N2CCCC(c3nc4ccc(C)cc4[nH]3)C2)c(C)c1 (configuration not stated)	L major viab 62
O=C(CCCOc1ccc(Cl)cc1Cl)Nc1ccncc1	L major viab 98.6
CCCC(O)(c1ccc(Cl)cc1)C(CN1CCOCC1)c1ccccc1 (configuration not stated)	CHOP inh 90.0, L major viab 73.2
COC(=O)c1cc(OC)nc2ccc(Br)cc12	none (no result: Arbovirus anti, PKD1 kinase inh, L major viab)
C=CCC1(NC(C)c2ccccc2)CCCCC1 (configuration not stated)	L major viab 57
COc1ccc(C(=O)NNc2ccccc2)cc1OC	L major viab 56
CC(=O)N(Cc1ccc(F)cc1)c1cccc(C)c1C	none
CCCCC(=Nc1ccc(N)cc1)C1=C(O)C(C(=O)OC)C(C)(C)CC1=O (configuration not stated)	L major viab 68.0
COc1cc(/C=C/C(=O)Nc2ccncc2)cc(OC)c1OC	none
CC(C)(C)C1CCc2[nH]c3ccccc3c(=O)c2C1 (configuration not stated)	L major viab 99.6
Cc1cc(N2CCN(S(=O)(=O)c3ccc(Cl)c(Cl)c3)CC2)c2ccccc2n1	L major viab 74
CC1CCCN(CCC(=O)c2ccc(Br)cc2)C1 (configuration not stated)	L major viab 96
c1csc(-c2csc(-c3cccs3)n2)c1	CHOP inh 77
Cc1cccc(NC(=S)N2CCC(N(C)CC3CCCO3)CC2)c1 (configuration not stated)	L major viab 85.5
CC(C)(C)c1ccc(C(=O)N2CCNCC2)cc1	none
CCCCn1c(O)c(N=Nc2ccccn2)c2ccccc21	L major viab 66
COc1ccc(/C=C2/C(=O)N(c3nc4ccccc4s3)N=C2CSc2ccc(Cl)cc2)cc1	L major viab 100 (no result: Rad51 HR inh)
CCOC(=O)c1[nH]c2ccc(OC)cc2c1NC(=S)N1CCN(c2ccccc2OC)CC1	none
Cc1cccc(NC(=S)N2CCCCCC2)c1	none
Clc1nc(CN2CCCCC2)nc2sc3c(c12)CCC3	none
CCCc1cc(=O)[nH]c(SCC(=O)NCCC2=CCCCC2)n1	none
Cc1nn(-c2nc3ccccc3n2Cc2ccccc2)c2c1C(=O)CC(C)(C)C2	none
CCC1=CC(c2ccccc2)n2ncnc2N1 (configuration not stated)	none (no result: CHOP inh, Arbovirus anti, PKD1 kinase inh, Wee1 degr inh, L major viab)
O=C1CC(c2ccc(Cl)cc2)SC(N(c2ccccc2)c2ccccc2)=N1 (configuration not stated)	none
CCn1c(COc2ccc(Cl)cc2)nnc1SCc1ccc(C#N)cc1	L major viab 51
CCCCC(=O)Nc1cccc(NC(=O)c2cccnc2Cl)c1	none (no result: Arbovirus anti, Rad51 HR inh, PKD1 kinase inh, L major viab)
CCCC(C(=O)NCC1CCCO1)N(Cc1ccco1)C(=O)CNS(=O)(=O)c1ccccc1 (configuration not stated)	none
CC1CCCCN1C(=O)/C(=C\c1ccccc1)c1ccccc1 (configuration not stated)	CHOP inh 88
Cc1cccc(NC(=O)CSc2nc(COc3ccccc3)nc3ccccc23)c1C	none
C#CCn1cc(/C=N/NC(=O)c2cc3ccccc3o2)c2ccccc21	none
O=C(CSc1nnc(NC(=O)c2ccccc2Cl)s1)Nc1ccc2c(c1)oc1ccccc12	CHOP inh 70.5
Cc1oc2c(CN3CCOCC3)c(O)ccc2c(=O)c1-c1ccc(Br)cc1	L major viab 98.6
CCOC(=O)c1cc(-c2cccc(C(F)(F)F)c2)nc2nc(SC)[nH]c(=O)c12	none
N#CCSc1nnc(CNc2ccc(F)cc2)o1	none
COc1ccc(C2CC(=O)C3=C(C2)Nc2ncnn2C3c2ccccc2C)c(OC)c1 (configuration not stated)	L major viab 100.3
O=C(NNC(=S)NC(=O)C12CC3CC(CC(C3)C1)C2)c1ccncc1	L major viab 78 (no result: Rad51 HR inh)
COc1cc(/C=C(/C#N)C(=O)Nc2ccc(Cl)cc2)ccc1Oc1nc(Cl)ncc1F	none (no result: Arbovirus anti, PKD1 kinase inh, L major viab)
